Key:
[1] = tested on: Mus musculus; test: Mice were inoculated intraperitoneally with L1210 leukemia cells and the median life span of the mice with the compound was evaluated at a dose of 200 mg/kg; format: functional; settings: route intraperitoneal
How it was run: (§1)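 Mice implanted ip with L1210 leukemia, in groups of six, with 36 untreated controls. Drug given ip on days 1-5 at 50-800 mg/kg. Endpoint was median life span in days, with percent increase in life span (ILS) relative to untreated controls. Body weight change was taken as day 5 minus day 1 average weight.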

[2] = tested on: Mus musculus; test: Mice were inoculated intraperitoneally with L1210 leukemia cells and the percentage ILS of the mice with the compound was evaluated at a dose of 100 mg/kg; format: functional; settings: L1210, ip, route intraperitoneal; how it was run: as §1
[3] = tested on: Mus musculus; test: Mice were inoculated intraperitoneally with L1210 leukemia cells and the median life span of the mice with the compound was evaluated at a dose of 50 mg/kg; format: functional; settings: route intraperitoneal; how it was run: as §1
[4] = tested on: Mus musculus; test: Mice were inoculated intraperitoneally with L1210 leukemia cells and the change in body weight of the mice with the compound was evaluated at a dose of 200 mg/kg; format: functional; settings: route intraperitoneal
How it was run: (§2)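 Mice received intraperitoneally implanted L1210 leukemia, with groups of six treated mice and 36 untreated controls. Compound was given intraperitoneally on days 1-5. Body weight change was the average weight on day 5 minus the average on day 1, in grams. Median life span and % ILS were recorded against the untreated controls.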

[5] = tested on: Mus musculus; test: Mice were inoculated intraperitoneally with L1210 leukemia cells and the median life span of the mice with the compound was evaluated at a dose of 100 mg/kg; format: functional; settings: route intraperitoneal; how it was run: as §1
[6] = tested on: Mus musculus; test: Mice were inoculated intraperitoneally with L1210 leukemia cells and the change in body weight of the mice with the compound was evaluated at a dose of 100 mg/kg; format: functional; settings: route intraperitoneal; how it was run: as §2
[7] = tested on: Mus musculus; test: Mice were inoculated intraperitoneally with L1210 leukemia cells and the percentage ILS of the mice with the compound was evaluated at a dose of 200 mg/kg; format: functional; settings: L1210, ip, route intraperitoneal; how it was run: as §1
[8] = tested on: Mus musculus; test: Mice were inoculated intraperitoneally with L1210 leukemia cells and the percentage ILS of the mice with the compound was evaluated at a dose of 50 mg/kg; format: functional; settings: L1210, ip, route intraperitoneal; how it was run: as §1
[9] = tested on: Mus musculus; test: Mice were inoculated intraperitoneally with L1210 leukemia cells and the median life span of the mice with the compound was evaluated at a dose of 400 mg/kg; format: functional; settings: route intraperitoneal; how it was run: as §1
[10] = tested on: Mus musculus; test: Mice were inoculated intraperitoneally with L1210 leukemia cells and the change in body weight of the mice with the compound was evaluated at a dose of 400 mg/kg; format: functional; settings: route intraperitoneal; how it was run: as §2
[11] = tested on: Mus musculus; test: Mice were inoculated intraperitoneally with L1210 leukemia cells and the percentage ILS of the mice with the compound was evaluated at a dose of 400 mg/kg; format: functional; settings: L1210, ip, route intraperitoneal; how it was run: as §1
[12] = tested on: Mus musculus; test: Mice were inoculated intraperitoneally with L1210 leukemia cells and the change in body weight of the mice with the compound was evaluated at a dose of 50 mg/kg; format: functional; settings: route intraperitoneal; how it was run: as §2
[13] = target: purine nucleoside phosphorylase (human) (UniProt P00491); test: Compound was evaluated for the concentration which […] inosine phosphorolysis by human lymphoblast purine nucleoside phosphorylase and expressed as IC50
[14] = tested on: T-cells (human); test: Compound was evaluated for the cytotoxicity to T cells in the presence of 2'-deoxyguanosine and expressed as ED50
[15] = tested on: Mus musculus; test: Mice were inoculated intraperitoneally with L1210 leukemia cells and the median life span of the mice with the compound was evaluated at a dose of 800 mg/kg; format: functional; settings: route intraperitoneal; how it was run: as §1
[16] = organism: Mus musculus; test: Compound was evaluated for the cytotoxicity to L1210 leukemia cells in culture at ~1.6-fold higher concentrations and expressed as ID50; format: functional; settings: read-out: ID50 (the source's name)
[17] = tested on: Mus musculus; test: Mice were inoculated intraperitoneally with L1210 leukemia cells and the percentage ILS of the mice with the compound was evaluated at a dose of 800 mg/kg; format: functional; settings: L1210, ip, route intraperitoneal; how it was run: as §1
[18] = tested on: Mus musculus; test: Mice were inoculated intraperitoneally with L1210 leukemia cells and the change in body weight of the mice with the compound was evaluated at a dose of 800 mg/kg; format: functional; settings: route intraperitoneal; how it was run: as §2
[19] = tested on: Mus musculus; test: Mice were inoculated intraperitoneally with L1210 leukemia cells and the percentage ILS of the mice with the compound was evaluated at a dose of 25 mg/kg; format: functional; settings: L1210, ip, route intraperitoneal
[20] = tested on: Mus musculus; test: Mice were inoculated intraperitoneally with L1210 leukemia cells and the change in body weight of the mice with the compound was evaluated at a dose of 25 mg/kg; format: functional; settings: route intraperitoneal
[21] = tested on: Mus musculus; test: Mice were inoculated intraperitoneally with L1210 leukemia cells and the median life span of the mice with the compound was evaluated at a dose of 25 mg/kg; format: functional; settings: route intraperitoneal

| Structure (SMILES) | Median life span [1] | ILS at 100 mg/kg [2] | Median life span [3] | Body weight change [4] | Median life span [5] | Body weight change [6] | ILS at 200 mg/kg [7] | ILS at 50 mg/kg [8] | Median life span [9] | Body weight change [10] | ILS at 400 mg/kg [11] | Body weight change [12] | Median life span [15] | IC50 [16] | ILS at 800 mg/kg [17] | Body weight change [18] | further results |
| --- | --- | --- | --- | --- | --- | --- | --- | --- | --- | --- | --- | --- | --- | --- | --- | --- | --- |
| NC(=O)c1csc([C@@H]2O[C@@H]3COP(=O)(O)O[C@H]3[C@H]2O)n1 | 17.7 days | 23% | 13.3 days | -1.9 g | 14.3 days | -0.6 g | 52% | 14% | 18 days | -3.1 g | 55% | -1.1 g |  |  |  |  |  |
| N=C(N)c1csc([C@@H]2O[C@H](CO)[C@@H](O)[C@H]2O)n1 |  |  |  |  |  |  |  |  |  |  |  |  |  |  |  |  | IC50 [13]: 300 µM; EC50 [14]: 77 µM |
| NC(=O)c1csc([C@@H]2O[C@H](COP(=O)(O)O)[C@@H](O)[C@H]2O)n1 | 21.5 days | 86% | 11.3 days | -1.4 g | 15.5 days | -1 g | 159% | 36% | 15.2 days | -2 g | 83% | -0.6 g | 16.3 days | 3.2 µM | 96% | -3.6 g |  |
| NC(=O)c1csc([C@@H]2O[C@H](CO)[C@@H](O)[C@H]2O)n1 [TIAZOFURIN] | 16.5 days | 82% | 13.5 days | -2.9 g | 14.8 days | -2.5 g | 103% | 66% | 16.2 days | -3.9 g | 100% | -2.1 g | 15 days | 1.9 µM | 85% | -4.4 g | ILS at 25 mg/kg [19]: 58%; Body weight change [20]: -2.6 g; Median life span [21]: 12.8 days |

From ChEMBL document CHEMBL1122579, “Synthesis and biological activity of nucleosides and nucleotides related to the antitumor agent 2-beta-D-ribofuranosylthiazole-4-carboxamide” (J Med Chem, 1984)
